From ChEMBL document CHEMBL3992547, “Antimicrobial activity of rhodanine-3-acetic acid derivatives” (Bioorg Med Chem, 2017)
≈ marks a conversion by molar mass, not a printed value. Calls of active or inactive are those of the source. The rule behind the calls is not given here.

What was measured:
[1] = tested on: Mycobacterium tuberculosis; assay: Antimycobacterial activity against Mycobacterium tuberculosis H37Rv 331/88 measured after 14 days by micromethod; type: functional; details: H37Rv 331/88, 336 h
[2] = tested on: Mycobacterium tuberculosis; assay: Antimycobacterial activity against Mycobacterium tuberculosis H37Rv 331/88 measured after 21 days by micromethod; type: functional; details: H37Rv 331/88, 504 h
Mycobacterium avium [3] = assay: Antimycobacterial activity against Mycobacterium avium 330/88 measured after 14 days by micromethod; type: functional; details: 330/88, 336 h
Mycobacterium avium [4] = assay: Antimycobacterial activity against Mycobacterium avium 330/88 measured after 21 days by micromethod; type: functional; details: 330/88, 504 h
Mycobacterium kansasii [5] = assay: Antimycobacterial activity against Mycobacterium kansasii isolate 235/80 after 7 days by micromethod; type: functional; details: isolate 235/80, 168 h
Mycobacterium kansasii [6] = assay: Antimycobacterial activity against Mycobacterium kansasii isolate 235/80 after 14 days by micromethod; type: functional; details: isolate 235/80, 336 h
Mycobacterium kansasii [7] = assay: Antimycobacterial activity against Mycobacterium kansasii isolate 235/80 after 21 days by micromethod; type: functional; details: isolate 235/80, 504 h
Mycobacterium kansasii [8] = assay: Antimycobacterial activity against Mycobacterium kansasii isolate 6509/96 after 7 days by micromethod; type: functional; details: isolate 6509/96, 168 h
Mycobacterium kansasii [9] = assay: Antimycobacterial activity against Mycobacterium kansasii isolate 6509/96 after 14 days by micromethod; type: functional; details: isolate 6509/96, 336 h
Mycobacterium kansasii [10] = assay: Antimycobacterial activity against Mycobacterium kansasii isolate 6509/96 after 21 days by micromethod; type: functional; details: isolate 6509/96, 504 h
[11] = Solubility of the compound in Sula's semisynthetic medium up to 1 mM; type: physicochemical
Staphylococcus aureus [12] = assay: Antibacterial activity against Staphylococcus aureus CCM 4516/08 incubated for 24 hrs under dark condition by microdilution broth assay; type: functional; details: CCM 4516/08, 24 h
Method in brief: (§1)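 Broth microdilution per M07-A07, modified, in Mueller-Hinton broth adjusted to pH 7.4 (±0.2). Inoculum is prepared in sterile water to McFarland 0.5 (1.5 × 10⁸ CFU/mL). Plates are incubated in the dark at 35 °C in humid air. MIC is read after 24 and 48 h as at least 95% growth reduction versus control (IC₉₅).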

Staphylococcus aureus [13] = assay: Antibacterial activity against Staphylococcus aureus CCM 4516/08 incubated for 48 hrs under dark condition by microdilution broth assay; type: functional; details: CCM 4516/08, 48 h; method in brief: as §1
Staphylococcus aureus [14] = assay: Antibacterial activity against methicillin-resistant Staphylococcus aureus H 5996/08 incubated for 24 hrs under dark condition by microdilution broth assay; type: functional; details: H 5996/08, 24 h
Method in brief: (§2)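 Microdilution broth method modified per M07-A07, in Mueller-Hinton broth adjusted to pH 7.4 (±0.2). Inoculum made in sterile water to 0.5 McFarland (1.5 × 10⁸ CFU/mL). Plates incubated in the dark at 35 °C in a humid atmosphere, with reads at 24 and 48 h. MIC taken as at least 95% growth reduction (IC₉₅) versus control.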

Staphylococcus aureus [15] = assay: Antibacterial activity against methicillin-resistant Staphylococcus aureus H 5996/08 incubated for 48 hrs under dark condition by microdilution broth assay; type: functional; details: H 5996/08, 48 h; method in brief: as §2
[16] = tested on: Staphylococcus epidermidis; assay: Antibacterial activity against Staphylococcus epidermidis H 6966/08 incubated for 24 hrs under dark condition by microdilution broth assay; type: functional; details: H 6966/08, 24 h; method in brief: as §1
[17] = tested on: Staphylococcus epidermidis; assay: Antibacterial activity against Staphylococcus epidermidis H 6966/08 incubated for 48 hrs under dark condition by microdilution broth assay; type: functional; details: H 6966/08, 48 h; method in brief: as §1
Escherichia coli [18] = assay: Antibacterial activity against Escherichia coli CCM 4517 incubated for 24 hrs under dark condition by microdilution broth assay; type: functional; details: CCM 4517, 24 h; method in brief: as §1
Escherichia coli [19] = assay: Antibacterial activity against Escherichia coli CCM 4517 incubated for 48 hrs under dark condition by microdilution broth assay; type: functional; details: CCM 4517, 48 h; method in brief: as §1
Klebsiella pneumoniae [20] = assay: Antibacterial activity against Klebsiella pneumoniae D 11750/08 up to 500 uM incubated for 24 to 48 hrs under dark condition by microdilution broth assay; type: functional; method in brief: as §1
Klebsiella pneumoniae [21] = assay: Antibacterial activity against ESBL positive Klebsiella pneumoniae J 14368/08 up to 500 uM incubated for 24 to 48 hrs under dark condition by microdilution broth assay; type: functional; method in brief: as §1
Pseudomonas aeruginosa = assay: Antibacterial activity against Pseudomonas aeruginosa CCM 1961 up to 500 uM incubated for 24 to 48 hrs under dark condition by microdilution broth assay; type: functional; method in brief: as §1
Pichia kudriavzevii = assay: Antifungal activity against Candida krusei E28 after 24 to 48 hrs hrs by microdilution broth assay; type: functional
Method in brief: (§3)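 Broth microdilution per CLSI M27-A3 and M38-A2 in RPMI 1640 with glutamine, buffered to pH 7.0 with MOPS. Compounds are diluted in DMSO. Final inoculum is 5 × 10³ CFU/mL for yeasts and 0.5–5 × 10⁴ CFU/mL for moulds. Plates are incubated in the dark at 35 °C in humid air and read visually and/or at 540 nm after 24 and 48 h. MIC is ≥80% growth reduction (IC₈₀) for yeasts and ≥50% (IC₅₀) for filamentous fungi.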

Lichtheimia corymbifera = assay: Antifungal activity against Absidia corymbifera 272 after 24 to 48 hrs hrs by microdilution broth assay; type: functional; method in brief: as §3
Enterococcus [22] = assay: Antibacterial activity against Enterococcus sp. J 14365/08 incubated for 24 hrs under dark condition by microdilution broth assay; details: J 14365/08, 24 h
Enterococcus [23] = assay: Antibacterial activity against Enterococcus sp. J 14365/08 incubated for 48 hrs under dark condition by microdilution broth assay; details: J 14365/08, 48 h

Structure (SMILES)	MIC [1] [µM]	MIC [2] [µM]	MIC (Mycobacterium avium [3]) [µM]	MIC (Mycobacterium avium [4]) [µM]	MIC (Mycobacterium kansasii [5]) [µM]	MIC (Mycobacterium kansasii [6]) [µM]	MIC (Mycobacterium kansasii [7]) [µM]	MIC (Mycobacterium kansasii [8]) [µM]	MIC (Mycobacterium kansasii [9]) [µM]	MIC (Mycobacterium kansasii [10]) [µM]	solubility [11]	Activity (Klebsiella pneumoniae [20])	Activity (Klebsiella pneumoniae [21])	Activity (Pseudomonas aeruginosa)	Activity (Pichia kudriavzevii)	Activity (Lichtheimia corymbifera)	other results
O=C(O)CN1C(=O)/C(=C/c2cccc(O)c2)SC1=S	1000 (≈ 295 µg/mL)	1000 (≈ 295 µg/mL)	> 1000	> 1000	1000 (≈ 295 µg/mL)	1000 (≈ 295 µg/mL)	1000 (≈ 295 µg/mL)	500 (≈ 148 µg/mL)	1000 (≈ 295 µg/mL)	1000 (≈ 295 µg/mL)	Soluble	inactive	inactive	inactive	inactive	inactive	MIC95 (Staphylococcus aureus [12]): > 500 µM; MIC95 (Staphylococcus aureus [13]): > 500 µM; MIC95 (Staphylococcus aureus [14]): 500 µM (≈ 148 µg/mL); MIC95 (Staphylococcus aureus [15]): > 500 µM; MIC95 [16]: > 500 µM; MIC95 [17]: > 500 µM; MIC95 (Escherichia coli [18]): > 500 µM; MIC95 (Escherichia coli [19]): > 500 µM; MIC95 (Enterococcus [22]): 500 µM (≈ 148 µg/mL); MIC95 (Enterococcus [23]): > 500 µM
O=C(CN1C(=O)/C(=C/c2ccccc2O)SC1=S)Nc1ccc(Cl)cc1	8 (≈ 3.24 µg/mL)	16 (≈ 6.48 µg/mL)	62.5 (≈ 25.3 µg/mL)	125 (≈ 50.6 µg/mL)	32 (≈ 13 µg/mL)	62.5 (≈ 25.3 µg/mL)	125 (≈ 50.6 µg/mL)	62.5 (≈ 25.3 µg/mL)	125 (≈ 50.6 µg/mL)	125 (≈ 50.6 µg/mL)	Soluble	inactive	inactive	inactive	inactive	inactive	
O=C(CN1C(=O)CSC1=S)Nc1ccc(Cl)cc1	32 (≈ 9.63 µg/mL)	62.5 (≈ 18.8 µg/mL)	1000 (≈ 301 µg/mL)	1000 (≈ 301 µg/mL)	250 (≈ 75.2 µg/mL)	500 (≈ 150 µg/mL)	500 (≈ 150 µg/mL)	125 (≈ 37.6 µg/mL)	250 (≈ 75.2 µg/mL)	250 (≈ 75.2 µg/mL)	Soluble	inactive	inactive	inactive	inactive	inactive	MIC95 (Staphylococcus aureus [12]): > 500 µM; MIC95 (Staphylococcus aureus [13]): > 500 µM; MIC95 (Staphylococcus aureus [14]): > 500 µM; MIC95 (Staphylococcus aureus [15]): > 500 µM; MIC95 [16]: 500 µM (≈ 150 µg/mL); MIC95 [17]: > 500 µM; MIC95 (Escherichia coli [18]): > 500 µM; MIC95 (Escherichia coli [19]): > 500 µM; MIC95 (Enterococcus [22]): 500 µM (≈ 150 µg/mL); MIC95 (Enterococcus [23]): > 500 µM
Cc1ccc(NC(=O)CN2C(=O)CSC2=S)cc1	500 (≈ 140 µg/mL)	500 (≈ 140 µg/mL)	1000 (≈ 280 µg/mL)	> 1000	250 (≈ 70.1 µg/mL)	500 (≈ 140 µg/mL)	500 (≈ 140 µg/mL)	500 (≈ 140 µg/mL)	500 (≈ 140 µg/mL)	500 (≈ 140 µg/mL)	Soluble	inactive	inactive	inactive	inactive	inactive	
O=C(O)CN1C(=O)CSC1=S [RHODANINE-3-ACETIC ACID]	1000 (≈ 191 µg/mL)	1000 (≈ 191 µg/mL)	1000 (≈ 191 µg/mL)	1000 (≈ 191 µg/mL)	1000 (≈ 191 µg/mL)	1000 (≈ 191 µg/mL)	1000 (≈ 191 µg/mL)	1000 (≈ 191 µg/mL)	1000 (≈ 191 µg/mL)	1000 (≈ 191 µg/mL)							
COc1ccc(NC(=O)CN2C(=O)CSC2=S)cc1	500 (≈ 148 µg/mL)	1000 (≈ 296 µg/mL)	1000 (≈ 296 µg/mL)	> 1000	500 (≈ 148 µg/mL)	500 (≈ 148 µg/mL)	1000 (≈ 296 µg/mL)	500 (≈ 148 µg/mL)	500 (≈ 148 µg/mL)	1000 (≈ 296 µg/mL)	Soluble	inactive	inactive	inactive	inactive	inactive	
Cc1ccc(OC(=O)CN2C(=O)CSC2=S)cc1	1000 (≈ 281 µg/mL)	1000 (≈ 281 µg/mL)	1000 (≈ 281 µg/mL)	1000 (≈ 281 µg/mL)	1000 (≈ 281 µg/mL)	1000 (≈ 281 µg/mL)	1000 (≈ 281 µg/mL)	1000 (≈ 281 µg/mL)	1000 (≈ 281 µg/mL)	1000 (≈ 281 µg/mL)	Soluble	inactive	inactive	inactive	inactive	inactive	
NNC(=O)c1ccncc1 [ISONIAZID]	0.5 (≈ 0.0686 µg/mL)	1 (≈ 0.137 µg/mL)	> 250	> 250	> 250	> 250	> 250	4 (≈ 0.549 µg/mL)	8 (≈ 1.1 µg/mL)	16 (≈ 2.19 µg/mL)							
O=C(CN1C(=O)CSC1=S)Nc1ccc(C(F)(F)F)cc1	500 (≈ 167 µg/mL)	1000 (≈ 334 µg/mL)	> 1000	> 1000	1000 (≈ 334 µg/mL)	1000 (≈ 334 µg/mL)	1000 (≈ 334 µg/mL)	1000 (≈ 334 µg/mL)	1000 (≈ 334 µg/mL)	1000 (≈ 334 µg/mL)	Soluble	inactive	inactive	inactive	inactive	inactive	
